Experimental data reported in ChEMBL document CHEMBL3232898, “Heterocyclic aminoparthenolide derivatives modulate G(2)-M cell cycle progression during Xenopus oocyte maturation” (Bioorg Med Chem Lett, 2014).
Active and inactive are the calls of the source. The rule behind the calls is not given here.

Assays:
[1] = test system: Oocyte; test: Modulation of G2-M cell cycle progression in Xenopus oocytes assessed as effect on phenotype upon progression to GVBD during oocyte maturation in presence of progesterone; type: functional, cell-based
Procedure, shortened: (§1)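 Isolated Xenopus oocytes (20 per well) were incubated overnight with compound added from DMSO stock (100 µM starting concentration, 1% DMSO final). Next morning GVBD was scored by the appearance of a white spot on the animal pole. Oocytes without spots then received 2 µg/ml progesterone. Time to GVBD was expressed relative to the GVBD50 of DMSO controls, where 1.0 means no change, 2.0 means no maturation and 0.0 means spontaneous GVBD.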

[2] = test system: Xenopus; test: Activation of progesterone-independent MAPK in Xenopus oocytes assessed as de-phosphorylation of MPF at 100 uM measured after GVBD completion; type: cell-based
Procedure, shortened: (§2)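 Oocytes treated with compound or DMSO were lysed in NP40 buffer with sodium vanadate and protease inhibitors, clarified, run on 10% gels and blotted to nitrocellulose. Blots were blocked in 1% BSA/TBST and probed at 1:1000 with phospho-Cdc2 Tyr15 (inhibitory) and phospho-MAP kinase Thr202/Tyr204 (activating) antibodies, then HRP secondary with ECL detection.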

[3] = test system: Xenopus; test: Activation of progesterone-independent MAPK in Xenopus oocytes assessed as enzyme phosphorylation at 100 uM measured prior to GVBD completion; type: cell-based; procedure, shortened: as §2
[4] = test system: Oocyte; test: Modulation of G2-M cell cycle progression in Xenopus oocytes assessed as induction of oocyte progression to germinal vesicle breakdown by measuring appearance of white spot on animal pole after overnight incubation in absence of progesterone; type: functional, cell-based; procedure, shortened: as §1
[5] = test system: Oocyte; test: Modulation of G2-M cell cycle progression in Xenopus oocytes assessed as induction of spontaneous maturation by measuring germinal vesicle breakdown at 100 uM after overnight incubation in absence of progesterone; type: functional, cell-based; procedure, shortened: as §1
[6] = test system: Xenopus; test: Activation of progesterone-independent MAPK in Xenopus oocytes assessed as enzyme phosphorylation at 100 uM measured after GVBD completion; type: cell-based; procedure, shortened: as §2
[7] = test system: Xenopus; test: Activation of CDK1/Cyclin B (MPF) in Xenopus oocytes assessed as retention of inhibitory phosphorylation of CDK1 at 100 uM measured prior to GVBD completion; type: cell-based; procedure, shortened: as §2
[8] = test system: Oocyte; test: Modulation of G2-M cell cycle progression in Xenopus oocytes assessed as inhibition of progesterone-stimulated maturation by measuring germinal vesicle breakdown at 100 uM measured after overnight incubation; type: functional, cell-based; procedure, shortened: as §1
[9] = test system: Oocyte; test: Modulation of G2-M cell cycle progression in Xenopus oocytes assessed as acceleration of progesterone-stimulated oocyte progression to germinal vesicle breakdown at 5 to 50 uM measured after overnight incubation relative to DMSO-treated control; type: functional; procedure, shortened: as §1
[10] = test system: Oocyte; test: Modulation of G2-M cell cycle progression in Xenopus oocytes assessed as acceleration of progesterone-stimulated maturation by measuring germinal vesicle breakdown after overnight incubation; type: functional, cell-based; settings: Xenopus laevis; procedure, shortened: as §1
[11] = test system: Oocyte; test: Modulation of G2-M cell cycle progression in Xenopus oocytes assessed as delay time to germinal vesicle breakdown at 100 uM measured after overnight incubation in presence of progesterone; type: functional, cell-based; procedure, shortened: as §1

| SMILES | Activity [1] | also measured |
| --- | --- | --- |
| C/C1=C\CC[C@@]2(C)O[C@@H]2[C@H]2OC(=O)[C@@H](CN(C)C)[C@@H]2CC1 | inactive | – |
| C/C1=C\CC[C@@]2(C)O[C@@H]2[C@H]2OC(=O)[C@@H](Cn3cnc(CO)c3)[C@@H]2CC1 | inactive | – |
| C/C1=C\CC[C@@]2(C)O[C@@H]2[C@H]2OC(=O)[C@@H](Cn3ccnc3C)[C@@H]2CC1 | inactive | – |
| C/C1=C\CC[C@@]2(C)O[C@@H]2[C@H]2OC(=O)[C@@H](CNCc3nc4ccccc4[nH]3)[C@@H]2CC1 | inactive | – |
| C/C1=C\CC[C@@]2(C)O[C@@H]2[C@H]2OC(=O)[C@@H](CNc3nc4ccccc4[nH]3)[C@@H]2CC1 | – | Activity [2]: Active; Activity [3]: Active; Activity [4]: Dose-dependent effect; Activity [5]: Active; Activity [6]: Active; Activity [7]: inactive |
| CSc1nc(NC[C@@H]2C(=O)O[C@H]3[C@H]2CC/C(C)=C/CC[C@@]2(C)O[C@H]32)n[nH]1 | inactive | – |
| C/C1=C\CC[C@@]2(C)O[C@@H]2[C@H]2OC(=O)[C@@H](Cn3cnc(C(F)(F)F)c3)[C@@H]2CC1 | inactive | – |
| C=C1C(=O)O[C@@H]2C3O[C@]3(C)CC/C=C(\C)CC[C@@H]12 (stereo not given in full) | inactive | – |
| C/C1=C\CC[C@@]2(C)O[C@@H]2[C@H]2OC(=O)[C@@H](CNCC3CCNCC3)[C@@H]2CC1 | inactive | – |
| C/C1=C\CC[C@@]2(C)O[C@@H]2[C@H]2OC(=O)[C@@H](Cn3cnc([N+](=O)[O-])c3)[C@@H]2CC1 | inactive | – |
| C/C1=C\CC[C@@]2(C)O[C@@H]2[C@H]2OC(=O)[C@@H](CNCCCn3ccnc3)[C@@H]2CC1 | – | inhibition [8]: Active; fold change (FC) [9]: 2; EC50 [10]: < 5 µM |
| C/C1=C\CC[C@@]2(C)O[C@@H]2[C@H]2OC(=O)[C@@H](CNCCN3CCOCC3)[C@@H]2CC1 | – | Activity [11]: Active |
| C/C1=C\CC[C@@]2(C)O[C@@H]2[C@H]2OC(=O)[C@@H](Cn3ccnc3)[C@@H]2CC1 | inactive | – |
